# Results published in ChEMBL document CHEMBL5678817, “FTBMT, a Novel and Selective GPR52 Agonist, Demonstrates Antipsychotic-Like and Procognitive Effects in Rodents, Revealing a Potential Therapeutic Agent for Schizophrenia” (J Pharmacol Exp Ther, 2017).
# pEC50: −log10 of the molar value. Activity calls are given as the source filed them. The calls are words filed in the database; no cut-off is given here.
# Assays:
# [1] = target: G-protein coupled receptor 52 (Homo sapiens, UniProt Q9Y2T5); assay: Agonist activity at human GPR52 expressed in CHO cells assessed as increase in intracellular cAMP level upto 10 uM incubated for 30 mins by Alphascreen assay; assay type: functional, cell-based
# G-protein coupled receptor 52, sequence (Q9Y2T5 whole entry): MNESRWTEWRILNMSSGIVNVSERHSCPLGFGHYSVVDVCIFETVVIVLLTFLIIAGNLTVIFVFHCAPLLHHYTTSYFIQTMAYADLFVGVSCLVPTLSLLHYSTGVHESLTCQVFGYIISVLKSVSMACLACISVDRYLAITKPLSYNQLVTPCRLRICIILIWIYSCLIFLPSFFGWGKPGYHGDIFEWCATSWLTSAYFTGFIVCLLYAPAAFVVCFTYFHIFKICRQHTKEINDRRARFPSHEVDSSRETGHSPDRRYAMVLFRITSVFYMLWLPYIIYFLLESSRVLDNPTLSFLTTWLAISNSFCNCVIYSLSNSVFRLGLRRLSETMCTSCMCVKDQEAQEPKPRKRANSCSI
# How it was run: (§1)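 CHO cells stably expressing human, mouse or rat GPR52, plus naïve CHO cells, at 10,000 cells/well. Stimulated in cAMP assay buffer for 30 min at 37 °C. Intracellular cAMP read by AlphaScreen.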
# [2] = target: G protein-coupled receptor 52 (Rattus norvegicus) (UniProt A0A8I5ZQK1); assay: Agonist activity at rat GPR52 expressed in CHO cells assessed as increase in intracellular cAMP level upto 10 uM incubated for 30 mins by Alphascreen assay; assay type: cell-based; how it was run: as §1
# G protein-coupled receptor 52 (Rattus norvegicus), sequence (A0A8I5ZQK1 as listed by the source): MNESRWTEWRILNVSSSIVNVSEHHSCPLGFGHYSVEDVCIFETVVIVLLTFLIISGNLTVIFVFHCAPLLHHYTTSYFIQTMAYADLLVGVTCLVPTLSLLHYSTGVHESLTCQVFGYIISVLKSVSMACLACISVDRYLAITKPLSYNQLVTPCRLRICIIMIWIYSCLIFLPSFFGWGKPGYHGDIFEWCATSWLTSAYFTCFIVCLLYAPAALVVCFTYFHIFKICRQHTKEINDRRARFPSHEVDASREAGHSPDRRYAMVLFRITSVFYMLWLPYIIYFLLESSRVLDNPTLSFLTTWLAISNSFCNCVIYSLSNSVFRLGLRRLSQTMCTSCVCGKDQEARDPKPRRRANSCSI
# [3] = target: Carbonic anhydrase 2 (Homo sapiens) (UniProt P00918); assay: Inhibition of Carbonic anhydrase II (unknown origin) at 10 uM relative to control
# How it was run: (§2)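 Single-point screen at 10 μM across receptor, ion channel and enzyme binding or activity assays. Expressed as percent inhibition versus control; negative values denote stimulation.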
# [4] = target: Cholinesterase (Homo sapiens) (UniProt P06276); assay: Inhibition of Choline esterase (unknown origin) at 10 uM relative to control
# Cholinesterase (Homo sapiens), sequence (P06276 whole entry): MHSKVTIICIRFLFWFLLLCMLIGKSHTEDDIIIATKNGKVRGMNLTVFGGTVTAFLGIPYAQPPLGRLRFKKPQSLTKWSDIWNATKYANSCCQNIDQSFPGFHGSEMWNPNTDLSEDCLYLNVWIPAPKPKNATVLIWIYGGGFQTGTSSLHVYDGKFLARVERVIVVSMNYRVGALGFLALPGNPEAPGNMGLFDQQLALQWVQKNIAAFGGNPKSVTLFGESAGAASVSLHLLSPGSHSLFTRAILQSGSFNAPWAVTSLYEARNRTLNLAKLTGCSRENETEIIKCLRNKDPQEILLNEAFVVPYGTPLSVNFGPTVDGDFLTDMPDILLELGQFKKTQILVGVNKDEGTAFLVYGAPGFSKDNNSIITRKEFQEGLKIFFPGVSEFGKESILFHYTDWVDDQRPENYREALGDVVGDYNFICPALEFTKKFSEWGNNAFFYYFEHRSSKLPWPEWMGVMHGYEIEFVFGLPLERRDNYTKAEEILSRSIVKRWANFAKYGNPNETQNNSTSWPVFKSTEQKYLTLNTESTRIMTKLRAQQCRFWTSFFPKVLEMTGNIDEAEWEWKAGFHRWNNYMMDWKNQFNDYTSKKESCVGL
# How it was run: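 Enzyme assay run by an outside lab as part of a 98-target screen of receptors, ion channels and enzymes. Single test concentration of 10 μM; read-out is percent inhibition of enzyme activity versus control, with negative values meaning activation.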
# [5] = target: cAMP-dependent protein kinase (PKA) (Homo sapiens) (UniProt P22694+P17612+P22612); assay: Inhibition of Protein kinase A (unknown origin) at 10 uM relative to control; assay type: protein assay
# How it was run: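 Enzyme activity assays from the same 98-target biochemical panel. Single test concentration of 10 µM. Read-out is % inhibition of enzyme activity relative to control; negative percentages indicate activation of the enzyme.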
# [6] = target: 3-oxo-5-alpha-steroid 4-dehydrogenase 1 (Homo sapiens) (UniProt P18405); assay: Inhibition of Steroid 5alpha-reductase 1 (unknown origin) at 10 uM relative to control
# 3-oxo-5-alpha-steroid 4-dehydrogenase 1 (Homo sapiens), sequence (P18405 whole entry): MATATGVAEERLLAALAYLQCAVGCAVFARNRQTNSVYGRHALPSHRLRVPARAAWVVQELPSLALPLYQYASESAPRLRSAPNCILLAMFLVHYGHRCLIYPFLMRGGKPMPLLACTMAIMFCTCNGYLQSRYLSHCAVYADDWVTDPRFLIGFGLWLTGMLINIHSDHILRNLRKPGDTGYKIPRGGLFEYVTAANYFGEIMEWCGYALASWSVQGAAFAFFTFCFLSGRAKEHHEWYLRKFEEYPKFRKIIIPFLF
# How it was run: (§3)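 Binding and enzyme panel run by an outside contractor against receptors, ion channels and enzymes. Each assay used a single 10 μM test concentration, and results are expressed as percent inhibition. A negative value means stimulation of receptor activity or activation of enzyme activity.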
# [7] = target: Alpha-1A adrenergic receptor (Homo sapiens) (UniProt P35348); assay: Inhibition of Adrenergic alpha1 receptor (unknown origin) at 10 uM relative to control; how it was run: as §2
# Alpha-1A adrenergic receptor (Homo sapiens), sequence (P35348 whole entry): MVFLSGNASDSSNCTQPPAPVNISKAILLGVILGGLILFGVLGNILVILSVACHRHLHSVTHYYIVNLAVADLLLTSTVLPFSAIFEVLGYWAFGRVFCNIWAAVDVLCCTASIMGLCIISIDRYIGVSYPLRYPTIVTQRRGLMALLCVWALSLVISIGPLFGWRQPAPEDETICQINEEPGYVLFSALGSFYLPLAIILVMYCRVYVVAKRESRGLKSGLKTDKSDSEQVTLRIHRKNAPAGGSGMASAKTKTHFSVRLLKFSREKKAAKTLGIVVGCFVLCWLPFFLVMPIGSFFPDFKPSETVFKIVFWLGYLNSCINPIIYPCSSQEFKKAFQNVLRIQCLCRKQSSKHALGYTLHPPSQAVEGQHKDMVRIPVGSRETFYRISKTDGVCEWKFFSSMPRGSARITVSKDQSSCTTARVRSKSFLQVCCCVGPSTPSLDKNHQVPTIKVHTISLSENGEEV
# [8] = target: Beta-1 adrenergic receptor (Homo sapiens) (UniProt P08588); assay: Inhibition of Adrenergic beta1 receptor (unknown origin) at 10 uM relative to control; how it was run: as §2
# Beta-1 adrenergic receptor (Homo sapiens), sequence (P08588 whole entry, looked up): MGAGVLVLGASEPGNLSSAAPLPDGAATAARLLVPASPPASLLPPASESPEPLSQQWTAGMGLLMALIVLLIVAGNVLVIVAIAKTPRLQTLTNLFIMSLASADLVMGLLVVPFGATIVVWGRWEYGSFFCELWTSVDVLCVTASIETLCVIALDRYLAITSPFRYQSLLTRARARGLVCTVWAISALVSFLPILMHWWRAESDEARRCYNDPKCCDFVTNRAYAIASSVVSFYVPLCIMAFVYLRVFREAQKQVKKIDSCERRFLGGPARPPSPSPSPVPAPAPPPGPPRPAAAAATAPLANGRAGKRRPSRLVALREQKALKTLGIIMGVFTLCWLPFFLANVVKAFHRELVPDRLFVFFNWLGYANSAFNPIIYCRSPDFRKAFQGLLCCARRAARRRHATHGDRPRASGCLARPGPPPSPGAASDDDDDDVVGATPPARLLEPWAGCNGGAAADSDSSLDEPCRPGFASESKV
# [9] = target: Beta-3 adrenergic receptor (Homo sapiens) (UniProt P13945); assay: Inhibition of Adrenergic beta3 (unknown origin) at 10 uM relative to control; how it was run: as §2
# [10] = target: D(1A) dopamine receptor (Homo sapiens) (UniProt P21728); assay: Inhibition of Dopamine D1 receptor (unknown origin) at 10 uM relative to control; how it was run: as §2
# [11] = target: D(4) dopamine receptor (Homo sapiens) (UniProt P21917); assay: Inhibition of Dopamine D4 receptor (unknown origin) at 10 uM relative to control
# D(4) dopamine receptor (Homo sapiens), sequence (P21917 whole entry): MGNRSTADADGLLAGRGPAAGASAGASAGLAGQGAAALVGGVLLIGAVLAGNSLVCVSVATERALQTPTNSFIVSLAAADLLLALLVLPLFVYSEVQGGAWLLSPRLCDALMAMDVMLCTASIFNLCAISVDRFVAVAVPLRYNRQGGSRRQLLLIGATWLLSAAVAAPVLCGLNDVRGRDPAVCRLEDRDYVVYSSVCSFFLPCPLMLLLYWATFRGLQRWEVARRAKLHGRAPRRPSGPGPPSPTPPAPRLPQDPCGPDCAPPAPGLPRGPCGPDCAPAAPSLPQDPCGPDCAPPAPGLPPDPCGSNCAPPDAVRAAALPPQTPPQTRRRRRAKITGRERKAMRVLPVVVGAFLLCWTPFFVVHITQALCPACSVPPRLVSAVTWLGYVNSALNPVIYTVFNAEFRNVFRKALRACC
# How it was run: (§4)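 Part of a 98-target external biochemical selectivity panel that used radioligand/receptor binding-type assays. Compound tested once at 10 µM. Results are reported as % inhibition versus control; negative values mean stimulation of receptor activity.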
# [12] = organism: Homo sapiens; assay: Inhibition of Glutamate receptor (unknown origin) at 10 uM relative to control; how it was run: as §4
# [13] = target: Glutamate [NMDA] receptor (Homo sapiens) (UniProt Q05586+Q12879+Q13224+O15399+O60391+Q14957+Q8TCU5); assay: Inhibition of Glutamate NMDA receptor (unknown origin) at 10 uM relative to control; assay type: protein-complex assay; how it was run: as §4
# [14] = organism: Homo sapiens; assay: Inhibition of strychnine-Glycine receptor (unknown origin) at 10 uM relative to control; how it was run: as §3
# [15] = target: Muscarinic acetylcholine receptor M2 (Homo sapiens) (UniProt P08172); assay: Inhibition of Muscarinic M2 receptor (unknown origin) at 10 uM relative to control; how it was run: as §4
# Muscarinic acetylcholine receptor M2 (Homo sapiens), sequence (P08172 whole entry): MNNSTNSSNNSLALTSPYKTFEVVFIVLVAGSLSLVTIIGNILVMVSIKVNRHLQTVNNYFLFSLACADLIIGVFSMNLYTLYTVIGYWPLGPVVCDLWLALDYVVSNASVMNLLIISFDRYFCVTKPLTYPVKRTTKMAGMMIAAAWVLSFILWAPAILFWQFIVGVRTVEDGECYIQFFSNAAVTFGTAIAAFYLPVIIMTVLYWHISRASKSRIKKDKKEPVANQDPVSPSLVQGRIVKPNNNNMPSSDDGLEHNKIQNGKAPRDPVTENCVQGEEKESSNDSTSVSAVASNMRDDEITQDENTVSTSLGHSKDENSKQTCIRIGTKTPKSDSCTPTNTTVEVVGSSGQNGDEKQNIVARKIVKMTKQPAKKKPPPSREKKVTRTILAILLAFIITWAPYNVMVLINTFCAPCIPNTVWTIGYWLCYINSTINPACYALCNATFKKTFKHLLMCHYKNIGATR
# [16] = target: Muscarinic acetylcholine receptor M3 (Homo sapiens) (UniProt P20309); assay: Inhibition of Muscarinic M3 receptor (unknown origin) at 10 uM relative to control; how it was run: as §4
# Muscarinic acetylcholine receptor M3 (Homo sapiens), sequence (P20309 whole entry, looked up): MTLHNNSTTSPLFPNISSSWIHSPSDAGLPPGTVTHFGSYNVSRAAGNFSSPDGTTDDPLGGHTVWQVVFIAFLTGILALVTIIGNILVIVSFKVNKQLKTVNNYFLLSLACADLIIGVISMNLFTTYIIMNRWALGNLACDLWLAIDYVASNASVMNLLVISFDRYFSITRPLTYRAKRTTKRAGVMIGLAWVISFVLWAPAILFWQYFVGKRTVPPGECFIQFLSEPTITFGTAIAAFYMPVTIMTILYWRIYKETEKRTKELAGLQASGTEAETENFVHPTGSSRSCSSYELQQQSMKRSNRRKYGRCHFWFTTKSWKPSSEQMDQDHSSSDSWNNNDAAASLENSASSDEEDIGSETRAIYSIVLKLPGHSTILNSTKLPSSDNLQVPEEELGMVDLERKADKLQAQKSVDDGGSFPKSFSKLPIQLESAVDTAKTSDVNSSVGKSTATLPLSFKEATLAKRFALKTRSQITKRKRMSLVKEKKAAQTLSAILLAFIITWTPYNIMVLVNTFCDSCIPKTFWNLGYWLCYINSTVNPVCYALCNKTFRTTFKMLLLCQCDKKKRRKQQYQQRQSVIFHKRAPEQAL
# [17] = target: Thromboxane A2 receptor (Homo sapiens) (UniProt P21731); assay: Inhibition of Thromboxane A2 receptor (unknown origin) at 10 uM relative to control; how it was run: as §3
# [18] = target: Sodium-dependent serotonin transporter (Homo sapiens) (UniProt P31645); assay: Inhibition of SERT receptor (unknown origin) at 10 uM relative to control; how it was run: as §4
# Sodium-dependent serotonin transporter (Homo sapiens), sequence (P31645 whole entry, looked up): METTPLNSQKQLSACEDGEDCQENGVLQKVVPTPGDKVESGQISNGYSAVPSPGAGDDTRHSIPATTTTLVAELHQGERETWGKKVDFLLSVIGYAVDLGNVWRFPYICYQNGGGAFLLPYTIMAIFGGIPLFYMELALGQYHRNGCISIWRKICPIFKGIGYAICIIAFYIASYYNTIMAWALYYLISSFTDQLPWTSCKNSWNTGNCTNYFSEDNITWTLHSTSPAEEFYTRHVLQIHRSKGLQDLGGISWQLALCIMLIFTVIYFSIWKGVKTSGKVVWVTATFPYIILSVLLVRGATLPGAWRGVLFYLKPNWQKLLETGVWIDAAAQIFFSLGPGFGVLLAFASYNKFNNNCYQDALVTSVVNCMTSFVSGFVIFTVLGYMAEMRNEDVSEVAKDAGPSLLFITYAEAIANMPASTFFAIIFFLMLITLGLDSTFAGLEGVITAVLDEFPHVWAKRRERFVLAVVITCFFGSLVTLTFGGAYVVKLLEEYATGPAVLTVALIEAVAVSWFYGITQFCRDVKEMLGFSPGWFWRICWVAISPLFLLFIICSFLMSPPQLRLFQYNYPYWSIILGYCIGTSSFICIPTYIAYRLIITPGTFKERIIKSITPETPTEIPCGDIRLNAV
# [19] = organism: Homo sapiens; assay: Inhibition of dopamine receptor (unknown origin) at 10 uM relative to control; how it was run: as §3
# [20] = target: G protein-coupled receptor 52 (Rattus norvegicus, UniProt A0A8I5ZQK1); assay: Agonist activity at GPR52 in rat Striatal neuron assessed as increase in intracellular cAMP level […] by Alphascreen assay; assay type: cell-based
# G protein-coupled receptor 52, sequence (A0A8I5ZQK1 whole entry): as the sequence (A0A8I5ZQK1 as listed by the source) above
# [21] = system: Mus musculus; assay: Antipsychotic activity in C57BL/6N mouse assessed as increase in c-fos positive cells in nucleus accumbens at 30 mg/kg, po measured for 2 hrs by immunohistochemistry analysis; assay type: functional, organism-based
# [22] = system: Mus musculus; assay: Antipsychotic activity in C57BL/6N mouse assessed as increase in c-fos positive cells in dorsolateral striatum at 30 mg/kg, po measured for 2 hrs by immunohistochemistry analysis; assay type: functional, organism-based
# [23] = system: Mus musculus; assay: Antipsychotic activity in C57BL/6N mouse assessed as increase in Egr-2 mRNA expression at 3 to 100 mg/kg, po measured for 1 hr by qPCR analysis; assay type: functional, organism-based; details: dose 3-100 mg/kg
# How it was run: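 Mice dosed orally at 3–100 mg/kg or vehicle. Tissues taken 1 h post-dose, NAc shell and striatum dissected, frozen on dry ice. IEG mRNA quantified by qPCR (absolute or ΔΔCt); n = 5–6; mean ± SEM.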
# [24] = system: Rattus norvegicus; assay: Pro-cognitive activity in Long-Evans rat at10 mg/kg, po measured after 1 hr by radial arm maze test; assay type: functional, organism-based; details: dose 10.0 mg/kg
# How it was run: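 Male Long-Evans rats (9 weeks) were trained on the radial arm maze until they made fewer than two errors on two consecutive days. Errors were re-entries into arms or uneaten pellets, within 5 min. Oral 10 mg/kg or vehicle was given 1 h pretest, and MK-801 0.08 mg/kg s.c. or saline 30 min pretest. Scoring was blinded. n = 8–14.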
# [25] = system: Mus musculus; assay: Antipsychotic activity in C57BL/6N mouse assessed as increase in c-fos positive cells in entorhinal cortex at 30 mg/kg, po measured for 2 hrs by immunohistochemistry analysis; assay type: functional, organism-based
# [26] = system: Mus musculus; assay: Antipsychotic activity in C57BL/6N mouse assessed as increase in c-fos positive cells in frontal cortex at 30 mg/kg, po measured for 2 hrs by immunohistochemistry analysis; assay type: functional, organism-based
# [27] = system: Mus musculus; assay: Pro-cognitive activity in C57BL/6N mouse assessed as increase in c-fos gene expression in hippocampus at 3 to 30 mg/kg, po measured after 2 hrs […]; assay type: functional, organism-based; details: dose 3-30 mg/kg
# [28] = system: Mus musculus; assay: Pro-cognitive activity in GPR52 knockout C57BL/6N mouse assessed as increase in c-fos gene expression in hippocampus at 30 mg/kg, po measured after 2 hrs […]; assay type: functional, organism-based
smiles,measurement,setting,value
Cc1cc(-n2nc(Cc3cc(F)cc(C(F)(F)F)c3)nc2C)ccc1C(N)=O [TP-024],Activity,[1],inactive
same,Activity,[2],inactive
same,inhibition,[3],4%
same,inhibition,[4],18%
same,inhibition,[5],17%
same,inhibition,[6],0%
same,inhibition,[7],3%
same,inhibition,[8],-1%
same,inhibition,[9],0%
same,inhibition,[10],7%
same,inhibition,[11],3%
same,inhibition,[12],2%
same,inhibition,[13],-7%
same,inhibition,[14],-4%
same,inhibition,[15],-6%
same,inhibition,[16],-6%
same,inhibition,[17],-6%
same,inhibition,[18],8%
same,inhibition,[19],-1%
same,pEC50,[20],6.82
same,Activity,[21],Active
same,Activity,[22],inactive
same,Activity,[23],Active
same,Activity,[24],Active
same,Activity,[25],Active
same,Activity,[26],Active
same,Activity,[27],Active
same,Activity,[28],inactive
